# Lmaj promast – Leishmania major promastigote growth inhibition; Leishmania major promastigotes, resazurin fluorescence viability; inhibition, % at 10 µM; actives 9% (n = 200,000);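 note: promastigotes grown with compound for 44 hours at 28 °C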
# PKD1 inh – PKD1 (human) kinase inhibition | Q15139 | PKD1 kinase fluorescence polarization assay | inhibition, % (no concentration beside the values) | actives 0.056% (n = 200,000) | AID 797
# ABCG2 inh – inhibitors of human ABCG2 transporter, ABCB1 counter-screen; Q9UNQ0; IgMXP3 cells, JC-1 efflux, flow cytometry; inhibition, % at 6.6 µM; actives 0.1% (n = 190,000);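 active = inhibition above 80%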;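 note: 0% = DMSO and 100% = nicardipine control wells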
#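 Test system: IgMXP3 cells (ABCG2) mixed with DDAO far-red-labelled CCRF-Adr cells (ABCB1). Reagent: JC-1 transporter substrate. Compound dosing: single test compound dose, 6.6 µM final. Times: 10 min compound exposure, 25 °C. Detection: flow cytometry of retained JC-1 fluorescence. Read-out basis: efflux inhibition in percent versus controls. Controls: nicardipine and DMSO wells.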
# GSH bead fluor – GSH bead compound fluorescence profile; GSH beads flow cytometry, compound fluorescence 488/530 nm; stronger effect = higher value; fluorescence (KMESF) at 10 µM; actives 0.25% (n = 190,000); in the data active = fluorescence above about 89;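 note: glutathione beads carrying GST-tagged Bcl family fusion proteins plus one bare bead set; values are compound well signal with DMSO vehicle wells as background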
# Avidin fluor – avidin bead compound fluorescence profile; Avidin beads, compound fluorescence 488/530 nm, flow cytometry; stronger effect = higher value; fluorescence (KMESF) at 10 µM; actives 0.38% (n = 220,000); AID 1775; in the data active = fluorescence above about 47
# ABCB1 block – human ABCB1 inhibition, ABCG2 as counter-screen; P08183; CCRF-Adr cells, JC-1 efflux, flow cytometry; inhibition, % at 6.6 µM; actives 0.067% (n = 190,000); AID 1326; in the data active = inhibition above about 40%;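 note: 0% = vehicle and 100% = reference inhibitor; higher value means more JC-1 retained so stronger ABCB1 efflux block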
# The depositor's hits bear a star; . = no result shown; + = active, no number. This is one part of a sample in which hits are shown more often than they occur. Cut-off read from the data, not from the text of the source, unless noted: active = inhibition above about 50%; inactive = the rest.
SMILES,Lmaj promast,PKD1 inh,ABCG2 inh,GSH bead fluor,Avidin fluor,ABCB1 block
Cc1cc(C)cc(NC(=O)c2cccn2-c2ncc(C(F)(F)F)cc2Cl)c1,6,1,1,36,16,1
Cc1cccc(C)c1NC(=S)Nc1ccc(Cl)c(Cl)c1,55*,-4,3,19,10,0
COc1ccc(OC)c(S(=O)(=O)N2CCC(C(=O)NCc3ccccc3)CC2)c1,-2,-4,7,22,27,1
Cc1c(NC(=O)c2cccc(-c3cc4ccccc4oc3=O)c2)cccc1-c1nc2ncccc2o1,2,-2,-6,10,11,3
O=C(C1CCN(Cc2cc(Cl)ccc2O)CC1)N1CCN(Cc2ccccc2)CC1,100*,5,3,21,16,0
Cn1c(SCC(=O)NNC(=O)Cc2ccccc2)nnc1-c1ccc(Cl)cc1,-5,3,2,17,40,0
CCC(CC)NC(=O)COC(=O)c1cccc(C)c1O,-2,0,0,262*,4,0
N#Cc1ccc(COC(=O)C2CCC(=O)N2)cc1 (centres undefined),-4,-1,1,258*,7,0
N#CC1=C(N)NC(SCc2ccccc2)=C(C#N)C12CCCC2,26,-3,0,22,7,0
O=C(CC1C(=O)NCCN1C(=S)Nc1ccccc1)Nc1ccc(F)cc1 (centres undefined),-6,7,13,12,21,0
Cc1cccc(C(=O)CC(=O)c2cc(Cl)ccc2O)c1,99*,-3,2,10,9,0
CS(=O)(=O)N(CC(=O)N1CCCC1)c1cccc(Cl)c1,-7,-4,-7,18,24,0
S=C(Nc1ccccc1)NC1CCN(Cc2ccccc2)CC1,91*,-3,0,10,11,0
CCCCCCCn1c2c(c(=N)c3ccccc31)CCC2,100*,-4,1,13,17,0
CC(C)C(c1nnnn1C1CCCC1)N(C)C1CCCCC1 (centres undefined),1,-2,-3,29,13,0
CC1CCCCC12NC(=S)N(c1ccccc1)N2 (centres undefined),.,.,.,.,9,.
CC(C)Cn1c(N)c(C(=O)CSc2ncnc3sc4c(c23)CCCC4)c(=O)n(C)c1=O,14,-9,0,101*,3,3
CN=c1scc(-c2ccc(OC)cc2)n1/N=C(\C)c1cccnc1,16,1,32,16,7,-2
CC(C)=CCN1CCN(CCCn2cccn2)CC1CCO (centres undefined),-7,-2,1,9,9,0
CCn1c(SCC(=O)Nc2ncc(C(F)(F)F)cc2Cl)nnc1-c1ccccc1,-8,-5,4,18,14,1
CCOc1ccc(N=Nc2c(C)noc2C)cc1,-1,-1,16,13,17,1
CCS(=O)(=O)N1CCN(C(C)CCc2ccccc2)CC1 (centres undefined),75*,1,0,20,41,0
CCN1/C(=C/C=C/c2oc3ccc(-c4ccccc4)cc3[n+]2CC)Oc2ccc(-c3ccccc3)cc21,100*,-7,.,640*,994*,+
O=C(Nc1nc2ccc(F)cc2s1)C1CCN(S(=O)(=O)c2cc([N+](=O)[O-])ccc2Cl)CC1,99*,-10,2,8,12,-1
S=C(NCCc1ccccc1)N/N=C/c1ccccc1Cl,-9,5,2,15,20,2
O=C(Cc1ccccc1)N1CCC(c2ccccc2)C1 (centres undefined),.,.,.,.,7,.
CCOC(=O)/C(C#N)=N/Nc1ccccc1C#N,.,.,.,.,47*,.
C/C(=N\NC(=O)COc1ccc(C(C)(C)C)cc1)c1ccc(-n2ccnc2)cc1,52*,-8,6,20,9,2

# From PubChem BioAssay
